Bioassay records: PubChem, several laboratories
Sampled rows, rich in hits. Any-hit rate of the full collection: about 2.3%.
PfHsp90 set2 – growth inhibition of PfHsp90-expressing yeast, primary screen, antimalarial PfHsp90 inhibitor project, S. cerevisiae, BacTiter-Glo luminescence, single point, set 2 | BacTiter-Glo ATP, 48 h; yeast lacking PDR1 and PDR3 efflux regulators | AID 504621, 2011 | hit rate 0.32% among 310,000 | inhibition, % at 9.4 µM;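 active = every replicate shows inhibition above about 80%, whatever the replicate mean, limit read from the data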
Glyco luc inh – increase of ERlucT glycosylation luciferase signal, primary screen, N-linked glycosylation inhibitor project, D54 ERlucT cells, luminescence, set 2 | reporter increase, % at 12.5 µM | D54 ERlucT glycosylation luciferase reporter, 24 h; percent of 100 nM tunicamycin response | AID 588692, 2011 | hit rate 0.23% among 360,000;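 active = mean luciferase reporter signal, scaled so untreated is 0 and the glycosylation-blocking control 100, at or above a set limit in every replicate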;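 also: luciferase carries N-glycosylation sites so blocking glycosylation raises the light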
Arrestin-AP2 inh – inhibitors of beta-arrestin/AP2 binding, primary screen, biochemical, GPCR trafficking, flow cytometry. AID 504490, 2011. inhibition, % at 10 µM. beta-arrestin 1 C-terminal peptide binding to AP2 beta2-adaptin appendage (human). hit rate 0.31% among 340,000. FITC-arrestin peptide / GST-AP2 beads; AP2 beta2 appendage carries R879A mutation;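 active = inhibition above a set limit, near 3 SD of compounds lacking own fluorescence, cut at about 54% in these data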
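System: GST-AP2 R879A glutathione beads | Also added: FITC-arrestin peptide, 50 nM | Times: 12 min plus 1 h, RT | Signal: Bead flow cytometry, FITC channel | Buffer or medium: PBS with 0.05% Tween 20 and 0.1% BSA | Read-out basis: Percent drop in bead-associated FITC signal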
Rtt109 Vps75 – inhibitors of C. albicans Rtt109/Vps75 HAT, primary screen, biochemical, ThioGlo CoA-SH fluorescence, plate reader. purified Rtt109/Vps75, 4 h. inhibition, % at 34.9 µM. hit rate 0.16% among 330,000. AID 540336, 2011;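 active = inhibition of at least 50% in every replicate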
Target sequence (Q5AAJ8 whole entry, looked up): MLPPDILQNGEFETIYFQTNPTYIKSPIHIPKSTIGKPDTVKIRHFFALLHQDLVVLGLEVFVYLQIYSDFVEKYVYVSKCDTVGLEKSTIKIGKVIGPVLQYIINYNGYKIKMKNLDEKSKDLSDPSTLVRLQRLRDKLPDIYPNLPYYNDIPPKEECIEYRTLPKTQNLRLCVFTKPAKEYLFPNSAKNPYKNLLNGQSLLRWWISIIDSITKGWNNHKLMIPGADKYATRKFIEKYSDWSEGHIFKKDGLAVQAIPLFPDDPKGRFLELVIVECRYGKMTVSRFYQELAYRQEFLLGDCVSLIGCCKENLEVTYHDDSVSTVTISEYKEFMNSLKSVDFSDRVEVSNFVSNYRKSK
Env fusion inh – inhibitors of HIV-1 Env-driven cell-cell fusion, primary screen, HeLa-JRFL effector, CEM21 target cells, luciferase. AID 651610, 2012. hit rate 1.1% among 360,000. inhibition, % at 12.3 µM;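 active = mean replicate inhibition score of at least 50 and every replicate individually at or above 50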
PAX8 inh HTS – inhibitors of PAX8-driven TPO luciferase reporter, primary screen, RMG-I cells, single concentration. AID 652154, 2013. hit rate 1.2% among 360,000. SteadyGlo, 24 h. inhibition, % at 12.6 µM;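 active = mean replicate inhibition at least 60% with every replicate also reaching 60%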;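 also: luciferase light reporting Pax8 driven TPO promoter activity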
Arr-AP2 CP1 – inhibitors of arrestin peptide binding to AP2, confirmation, biochemical, cherry pick 1, flow cytometry beads. hit rate 2% among 1,300. GST-AP2 beads, FITC arrestin peptide binding; GST-fused beta2-adaptin appendage, R879A mutant. AID 504908, 2011. shares compounds with Arrestin-AP2 inh. inhibition, % at 10 µM;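 active = inhibition above a set limit, roughly 3 SD of non-fluorescent compound noise, cut at about 38% in these data; inactive = inhibition at or below that limit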;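 also: loss of bead fluorescence from 50 nM FITC arrestin peptide bound to appendage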
GST-FITC bead – GST-fluorescein capture on glutathione beads, confirmation, artefact control for arrestin-AP2 inhibitor project, biochemical, cherry pick 1, flow cytometry. shares compounds with Arrestin-AP2 inh. GST-fluorescein binding to GSH beads, fluorescence, counter-screen. inhibition, % at 10 µM. hit rate 2% among 1,300. AID 588338, 2011;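 active = inhibition above 50%, about 3 SD of the inhibition seen with non-fluorescent compounds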;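 also: fluorescein maleimide labelled GST captured on 4 micron glutathione beads; higher means more loss of bead fluorescence from quenching or blocked binding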
Each line names hits and unclear results; the compound was inactive in the other large screens (follow-up assays come after a bar, where shown).

CC(C)NC(=O)N1CC(=O)N2[C@H](CO)[C@@H](c3ccc(/C=C/c4ccccc4)cc3)[C@H]2C1	none (no result: PfHsp90 set2, Glyco luc inh, Arrestin-AP2 inh, Rtt109 Vps75, Env fusion inh)
Cc1ccccc1NC(=O)COC(=O)/C=C/c1cccc(C(F)(F)F)c1	none
CCn1cnc2cc(NS(=O)(=O)c3ccc(OC)c(OC)c3)ccc21	Arrestin-AP2 inh 61 | Arr-AP2 CP1 inactive | GST-FITC bead inactive
COc1ccc(NC(=O)N(C)C[C@@H]2Oc3cc(-c4ccc(C)cc4)ccc3S(=O)(=O)N([C@@H](C)CO)C[C@@H]2C)cc1	none (no result: PfHsp90 set2, Glyco luc inh, Arrestin-AP2 inh, Rtt109 Vps75, PAX8 inh HTS)
Cc1ccc(OCCC(=O)Nc2ccc3c(c2)OCCCO3)cc1	none | Arr-AP2 CP1 inactive | GST-FITC bead inactive
COc1ccc(C(O)P(=O)(O)CCc2ccccc2)cc1 (stereo not drawn)	Arrestin-AP2 inh 62 (no result: Env fusion inh, PAX8 inh HTS) | Arr-AP2 CP1 inactive | GST-FITC bead inactive
Cc1cccc(/C=C/c2onc(C)c2S(=O)(=O)N2CCC(C(=O)N3CCCCC3)CC2)c1	Arrestin-AP2 inh 55 (no result: Env fusion inh, PAX8 inh HTS) | Arr-AP2 CP1 inactive | GST-FITC bead inactive
Cc1ccc2[nH]c(=O)c(CN(CCCN3CCOCC3)C(=O)NC3CCCCC3)cc2c1	none (no result: PfHsp90 set2, PAX8 inh HTS) | Arr-AP2 CP1 inactive | GST-FITC bead inactive
Clc1ccccc1CN1CCN(c2ncccn2)CC1	Arrestin-AP2 inh 58 | Arr-AP2 CP1 inactive | GST-FITC bead inactive
COc1ccc(CC(=O)NNC2=Nc3cccc4cccc2c34)cc1	Arrestin-AP2 inh 58 | Arr-AP2 CP1 inactive | GST-FITC bead inactive
C[C@@H]1CN([C@@H](C)CO)C(=O)CCCn2nncc2CO[C@@H]1CN(C)C	none (no result: PfHsp90 set2, Glyco luc inh, Arrestin-AP2 inh, Rtt109 Vps75, PAX8 inh HTS)
COc1ccc(CNC(=O)[C@H](C)NC(=O)C2CC(=O)N(c3ccc4c(c3)OCO4)C2)cc1 (stereo partly drawn)	Arrestin-AP2 inh 55 | Arr-AP2 CP1 inactive | GST-FITC bead inactive
COc1ccc2c3c(n(C)c2c1)[C@H](CO)N(C(=O)c1ccncc1)CC31CN(CC2CC2)C1	none (no result: PfHsp90 set2, Glyco luc inh, Arrestin-AP2 inh, Rtt109 Vps75, Env fusion inh)
Cc1cccc(NC(=O)CN2CCN(C(=O)c3ccc(-c4nc5ccccc5s4)o3)CC2)c1C	Arrestin-AP2 inh 59 | Arr-AP2 CP1 inactive | GST-FITC bead inactive
COc1cccc(NC(=O)c2cc(-c3ccc(C)o3)nc3ccccc23)c1	Arrestin-AP2 inh 54 | Arr-AP2 CP1 inactive | GST-FITC bead inactive
Cc1ccc(CN2CC(C(=O)Nc3nnc(SCc4c(Cl)cccc4Cl)s3)CC2=O)cc1 (stereo not drawn)	none
Cc1cccc(CN2CCN(C(C)C(=O)NC(C)c3ccccc3)CC2)c1 (stereo not drawn)	Arrestin-AP2 inh 56 | Arr-AP2 CP1 inactive | GST-FITC bead inactive
O=C(Nc1ccccc1)N[C@@H]1CC[C@H](CCNS(=O)(=O)c2ccccc2F)O[C@H]1CO	none (no result: PfHsp90 set2, Glyco luc inh, Arrestin-AP2 inh, Rtt109 Vps75)
CC(=O)c1ccc(OCCCC(=O)Nc2ccc3c(c2)OCCO3)cc1	none (no result: PfHsp90 set2, Env fusion inh) | Arr-AP2 CP1 inactive | GST-FITC bead inactive
COc1ccc(C#Cc2ccc3c(c2)O[C@@H](CN(C)C(=O)CN2CCOCC2)[C@@H](C)CN([C@H](C)CO)S3(=O)=O)cc1	none (no result: PfHsp90 set2, Glyco luc inh, Arrestin-AP2 inh, Rtt109 Vps75)
CN(C)c1ccc(/C=N/NC(=O)C(O)(c2ccccc2)c2ccccc2)o1	Arrestin-AP2 inh 61 (no result: PAX8 inh HTS) | Arr-AP2 CP1 inactive | GST-FITC bead inactive
CCn1c(=O)n(CC(=O)Nc2cccc(OC)c2)c(=O)c2ccccc21	none (no result: Env fusion inh, PAX8 inh HTS) | Arr-AP2 CP1 inactive | GST-FITC bead inactive
COc1ccc(CCN=C(N)C(C)c2ccccc2)cc1OC (stereo not drawn)	none
CN1c2ccc(-c3ccccc3)cc2[C@@H]2[C@@H](CCN2C(=O)Cc2ccccc2)[C@@H]1CO	none (no result: PfHsp90 set2, Glyco luc inh, Arrestin-AP2 inh, Rtt109 Vps75, Env fusion inh)
CCC(C)N(C(=O)COC(=O)c1ccccc1SCC(=O)N1CCCC1)C1CCS(=O)(=O)C1 (stereo not drawn)	Arrestin-AP2 inh 54 (no result: Env fusion inh) | Arr-AP2 CP1 inactive | GST-FITC bead inactive
O=C(NCc1ccccc1)[C@@H]1[C@@H](CO)[C@@H]2Cn3c(ccc(/C=C/c4ccccc4)c3=O)[C@H]1N2CC1CC1	none (no result: PfHsp90 set2, Glyco luc inh, Arrestin-AP2 inh, Rtt109 Vps75, Env fusion inh)
CCC(=O)c1ccc(OCC(=O)Nc2ccc3c(c2)OCCO3)cc1	Rtt109 Vps75 inconclusive (no result: PfHsp90 set2) | Arr-AP2 CP1 inactive | GST-FITC bead inactive
CCN1[C@@H]2c3ccc(/C=C/c4ccccc4)c(=O)n3C[C@H]1[C@H](CO)[C@H]2C(=O)NCc1ccccn1	none (no result: PfHsp90 set2, Glyco luc inh, Arrestin-AP2 inh, Rtt109 Vps75, Env fusion inh)
CCc1ccc2[nH]c(=O)c(CN(CCN3CCCC3)C(=O)NC3CCCCC3)cc2c1	none (no result: Env fusion inh, PAX8 inh HTS) | Arr-AP2 CP1 inactive | GST-FITC bead inactive
C[C@H]1CN([C@@H](C)CO)S(=O)(=O)c2ccc(C3=CCCC3)cc2O[C@@H]1CN(C)C(=O)c1ccncc1	none (no result: PfHsp90 set2, Glyco luc inh, Arrestin-AP2 inh, Rtt109 Vps75)
C[C@@H]1CN([C@H](C)CO)S(=O)(=O)c2ccc(Br)cc2O[C@H]1CN(C)S(=O)(=O)c1ccccc1	none (no result: PfHsp90 set2, Glyco luc inh, Arrestin-AP2 inh, Rtt109 Vps75, PAX8 inh HTS)
COc1cc(OC)c(NC(=O)c2ccccc2F)cc1Cl	none
CCc1ccc(OCC(=O)NNCC(=O)Nc2ccc(OC)cc2)cc1	Arrestin-AP2 inh 58 (no result: PfHsp90 set2) | Arr-AP2 CP1 inactive | GST-FITC bead inactive
C[C@@H]1CCCCO[C@H](CN(C)Cc2ccc(C(F)(F)F)cc2)[C@@H](C)CN([C@H](C)CO)C(=O)c2cc(NS(=O)(=O)c3ccc(F)cc3)ccc2O1	none (no result: PfHsp90 set2, Glyco luc inh, Arrestin-AP2 inh, Rtt109 Vps75)
CCOCCCNS(=O)(=O)c1ccc(NC(=O)c2ccc(OC)c([N+](=O)[O-])c2)cc1	Arrestin-AP2 inh 56 | Arr-AP2 CP1 inactive | GST-FITC bead inactive
COCCNC(=O)C[C@H]1CC[C@H]2[C@H](COc3ccc(NC(=O)Nc4ccccc4)cc3C(=O)N2C)O1	none (no result: PfHsp90 set2, Glyco luc inh, Arrestin-AP2 inh, Rtt109 Vps75)
